Experimental findings from ChEMBL document CHEMBL2021845, “Targeting anthracycline-resistant tumor cells with synthetic aloe-emodin glycosides” (ACS Med Chem Lett, 2011) are described below.

The test system of data set [1] is MCF7. Description: Cytotoxicity against human MCF7 cells after 24 hrs by XTT assay. It is filed as functional, cell-based. Particulars: MCF7, 24 h. A general note: Tetrazolium dyes change colour on reduction, which living cells bring about.
The subject of data set [2] is SK-OV-3. Briefly: Cytotoxicity against human SKOV3 cells after 24 hrs by XTT assay. Format: functional, cell-based. The settings on record: SK-OV-3, 24 h.
Data set [3] deals with Nucleic Acid. Description: Binding affinity to Escherichia coli pBR322 DNA assessed as DNA unwinding at 5 to 10 uM after 15 mins by agarose gel electrophoresis. It is filed as nucleic-acid assay.
For data set [4], the system named is Nucleic Acid. Description: Binding affinity to Escherichia coli pBR322 DNA assessed as DNA migration at 200 uM after 15 mins by agarose gel electrophoresis. Format: nucleic-acid assay. The method, boiled down:
(§1)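 Supercoiled plasmid pBR322 DNA was preincubated with compound at 200 or 20 μM. Samples were run on a 1% agarose gel for 4 h at 70 V and stained with ethidium bromide. Unwinding was judged qualitatively from the shift in migration of supercoiled DNA against a no-drug lane.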

Data set [5] in a line: Cytotoxicity against human NAR cells after 24 hrs by XTT assay. Format: functional, cell-based.
The test system of data set [6] is MOLT-4. Briefly: Cytotoxicity against human MOLT4 cells after 24 hrs by XTT assay. Format: functional, cell-based. Particulars: MOLT-4, 24 h.
For data set [7], the system named is OVCAR-3. Briefly: Cytotoxicity against human OVCAR3 cells after 24 hrs by XTT assay. It is filed as functional, cell-based. Particulars: OVCAR-3, 24 h.
For data set [8], the system named is SK-OV-3. Description: Cytotoxicity against human SKOV3 cells assessed as cell viability at 20 uM after 24 hrs by XTT assay. The settings on record: SK-OV-3, 24 h, read-out: Activity. Format: functional.
The nature of data set [9]: Toxicity in Wistar rat erythrocytes assessed as hemolysis at 50 uM after 1 hr. It is filed as cell-based, Erythrocyte. The settings on record: read-out: Activity.
The test system of data set [10] is MCF7. Briefly: Cytotoxicity against doxorubicin-resistant human MCF7 cells assessed as cell viability at 20 uM after 24 hrs by XTT assay. It is filed as functional. Particulars: MCF7, 24 h, read-out: Activity.
The nature of data set [11]: (§2) Cytotoxicity against doxorubicin-resistant human NAR cells assessed as cell viability at 100 uM after 24 hrs by XTT assay. Format: functional. The settings on record: read-out: Activity. The method, boiled down:
(§3)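 NAR ovarian cancer cells with P-glycoprotein efflux pump overexpression; 24 h exposure to compound up to 100 μM; cell viability read-out.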

A short description of data set [12]: Cytotoxicity against human lymphocytes assessed as cell viability at 20 uM after 24 hrs by XTT assay relative to untreated control. It is filed as cell-based, Lymphocyte. Particulars: read-out: Activity. The method, boiled down: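 Normal human lymphocyte samples from two individuals; 24 h incubation with compound at 20 μM; viability expressed relative to an untreated cell control.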

The test system of data set [13] is OVCAR-3. Briefly: Cytotoxicity against human OVCAR3 cells assessed as induction of cell death at 10 uM after 24 hrs by trypan blue dye exclusion test. Format: functional, cell-based. The method, boiled down:
(§4)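 Cells were incubated with 10 μM compound for 24 h. A trypan blue dye exclusion test in cell suspension then counted total and dye-stained (dead) cells against an untreated control.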

Data set [14] has as its system NAR. Described as §2. It is filed as functional. The method, boiled down: as §3
Data set [15] relates to NAR. Description: Cytotoxicity against human NAR cells assessed as induction of cell death at 10 uM after 24 hrs by trypan blue dye exclusion test. Format: functional, cell-based. The essentials:
as §4

For data set [16], the system named is Nucleic Acid. Description: Binding affinity to Escherichia coli pBR322 DNA assessed as DNA migration at 20 uM after 15 mins by agarose gel electrophoresis. It is filed as nucleic-acid assay. The method, boiled down: as §1
The subject of data set [17] is OVCAR-3. Description: Cytotoxicity against human OVCAR3 cells assessed as cell viability at 20 uM after 24 hrs by XTT assay. It is filed as functional. Particulars: OVCAR-3, 24 h, read-out: Activity.
A short description of data set [18]: Drug uptake in doxorubicin-resistant human NAR cell plasma membrane at 5 uM after 2 hrs by confocal microscopic analysis. It is filed as ADME, cell-based. The method, boiled down: (§5)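 P-gp-overexpressing NAR ovarian cancer cells were incubated with 5 μM compound for 2 h, then fixed in paraformaldehyde. Plasma membranes were stained with carbocyanine tracer DiD. Confocal imaging used Ex/Em 488/525 nm for the drug and 640/685 nm for DiD, to localize drug in membrane versus cell interior.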

Data set [19] in a line: Cytotoxicity against human lymphocytes assessed as cell viability after 24 hrs by XTT assay relative to untreated control. It is filed as cell-based. Particulars: Lymphocyte. The method, boiled down: (§6)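 Normal human lymphocytes from two individual donors were exposed to compound for 24 h or for a 3 h incubation. Viability was expressed relative to an untreated-cell control, and IC50 was derived per blood sample.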

The nature of data set [20]: Cytotoxicity against human lymphocytes assessed as cell viability after 3 hrs by XTT assay relative to untreated control. Format: cell-based. Particulars: Lymphocyte. The method, boiled down:
as §6

Data set [21] is described as follows: Cellular uptake in doxorubicin-resistant human NAR cells at 5 uM after 2 hrs by confocal microscopic analysis. It is filed as ADME, cell-based. The essentials: as §5

The term IC50 denotes the midpoint of a concentration-inhibition curve.

The structures appear in SMILES notation. Active and inactive are the calls of the source. The calls are words filed in the database; no cut-off is given here.

Take `C[C@@H]1O[C@@H](OCc2cc(O)c3c(c2)C(=O)c2cccc(O)c2C3=O)C[C@@H](N)[C@H]1O`: the IC50 in data set [1] was found to be 12.7 µM; in data set [2], 13.5 µM; in data set [5] it was 18 µM; in [6], 5.4 µM; in data set [7], 15.7 µM. Moreover, the result in data set [3] and in data set [4] was inactive.

Consider `O=C1c2cccc(O)c2C(=O)c2c(O)cc(CO)cc21` [ALOE-EMODIN], for which the viability at 20 µM in data set [8] was found to be 98%; in data set [10] it was 77%. Further, in data set [9], the hemolysis at 1 h, 50 µM worked out at 0%. Moreover, the IC50 in data set [1] is more than 20 µM; in data set [2] it was more than 20 µM; in [5] it was more than 100 µM; in data set [6], more than 20 µM; in [7], more than 20 µM. In addition, the outcome in data set [4] was inactive. For the same compound, the viability at 100 µM in data set [11] is 78%. Also, the viability at 24 h, 20 µM in data set [12] was 77%.

For `C[C@H]1O[C@@H](OCc2cc(O)c3c(c2)C(=O)c2cccc(O)c2C3=O)C[C@@H](N)[C@@H]1O`, the viability at 20 µM in [8] is 92%. Also, the IC50 is 11.9 µM in data set [1]; more than 20 µM in data set [2]; more than 100 µM in [5]; 7.6 µM in data set [6]; 6.4 µM in [7]. Moreover, the result in [3] and in [4] was inactive.

In the case of `COc1cccc2c1C(=O)c1c(O)c3c(c(O)c1C2=O)C[C@@](O)(C(=O)CO)C[C@@H]3O[C@H]1C[C@H](N)[C@H](O)[C@H](C)O1` [DOXORUBICIN], the viability at 20 µM in [8] was determined as 63%; in data set [10], 83%; in data set [17], 61%. Further, the hemolysis at 1 h, 50 µM in data set [9] came to 2%. Moreover, the result in [13], in [14] and in data set [15] was inactive. Moreover, the IC50 in [1] is more than 20 µM; in data set [2], more than 20 µM; in data set [5], more than 100 µM; in [6], 0.2 µM; in data set [7], more than 20 µM. In addition, the outcome in data set [4] and in [16] was Active. Also, in data set [12], the viability at 24 h, 20 µM worked out at 100%. In addition, the Drug uptake entry in data set [18] is “Active”.

Turning to `C[C@H]1O[C@@H](OCc2cc(O)c3c(c2)C(=O)c2cccc(O)c2C3=O)C[C@H](N)[C@@H]1O`, the viability at 20 µM in data set [8] was found to be 84%; in data set [10], 83%; in [17] it was 60%. Further, the half-maximal inhibitory concentration (IC50) in [1] is more than 20 µM; in data set [2] it was more than 20 µM; in data set [5], 28.3 µM; in [6], 12.8 µM; in data set [7], more than 20 µM. For the same compound, the result in data set [3] and in data set [4] was inactive.

Turning to `C[C@@H]1O[C@@H](OCc2cc(O)c3c(c2)C(=O)c2cccc(O)c2C3=O)C[C@H](N)[C@H]1O`, the hemolysis at 1 h, 50 µM in [9] amounted to 3%. Besides, the outcome in [13] and in [15] was Active. For the same compound, the IC50 in data set [19] was found to be 3 µM; in [1], 7.1 µM; in data set [2] it was 6.9 µM; in data set [20] it was 3 µM; in [5], 8.6 µM; in [6], 5.8 µM. Besides, half-maximal inhibition in data set [7] (IC50) was put at 5.2 µM. For the same compound, the result in data set [3] and in data set [4] was inactive. Also, the Drug uptake result in data set [21] was “Active”.
